Data as given in ChEMBL document CHEMBL1932942, “Antioxidant properties of 4-quinolones and structurally related flavones” (Bioorg Med Chem, 2012).
Calls of active or inactive are those of the source. No cut-off for these calls is given here.

Tested on: Brain
Assay: Antioxidant activity against toxin solution-induced lipid peroxidation in Sprague-Dawley rat brain homogenates assessed as free MDA levels per mg of tissue at 0.01 by TBARS assay
Format: functional, tissue-based
Procedure, shortened: (§1)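 Adult Sprague Dawley rat brains (200–250 g) homogenised 10% (w/v) in PBS, pH 7.4. Peroxidation induced with toxin solution (0.5 mM H2O2, 0.488 mM FeCl3, 0.14 mM ascorbic acid, 2:1:1). Compounds given in 10% DMSO final, with a 10% DMSO blank. BHT, TCA and TBA added, then 60 °C incubation, ice cooling and butanol extraction. A530 read; nmol MDA equivalents/mg tissue from a TMP curve.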

SMILES | Activity
O=c1cc(-c2ccccc2)oc2cc(O)ccc12 | 0.42 nmol
O=c1cc(-c2ccccc2)oc2ccc(O)cc12 | 0.82 nmol
Oc1cccc2cccnc12 | 0.93 nmol
O=c1cc(-c2ccccc2)oc2ccccc12 | 0.78 nmol
Oc1ccc2nc(-c3ccccc3)cc(O)c2c1 | 0.48 nmol
Oc1ccnc2ccccc12 | 0.93 nmol
Oc1cc(-c2ccccc2)nc2ccccc12 | 0.91 nmol
c1ccc2ncccc2c1 | 0.8 nmol
Oc1ccc2c(O)cc(-c3ccccc3)nc2c1 | 0.69 nmol
Oc1cc(-c2ccccc2)nc2c(O)cccc12 | 0.58 nmol

Tested on: Brain
Assay: Antioxidant activity against toxin solution-induced lipid peroxidation in Sprague-Dawley rat brain homogenates assessed as free MDA levels per mg of tissue at 0.001 by TBARS assay
Format: functional, tissue-based

SMILES | Activity
O=c1cc(-c2ccccc2)oc2cc(O)ccc12 | inactive
O=c1cc(-c2ccccc2)oc2ccc(O)cc12 | inactive
Oc1cccc2cccnc12 | inactive
O=c1cc(-c2ccccc2)oc2ccccc12 | inactive
Oc1ccc2nc(-c3ccccc3)cc(O)c2c1 | inactive
Oc1ccnc2ccccc12 | inactive
Oc1cc(-c2ccccc2)nc2ccccc12 | inactive
c1ccc2ncccc2c1 | inactive
Oc1ccc2c(O)cc(-c3ccccc3)nc2c1 | inactive
Oc1cc(-c2ccccc2)nc2c(O)cccc12 | inactive

Tested on: not listed separately
Assay: Antioxidant activity assessed as trolox equivalents ratio of AAPH-induced peroxyl radical scavenging activity at 0.1 mM by ORAC assay
Format: functional
Procedure, shortened: (§2)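 Peroxyl scavenging in 75 mM potassium phosphate, pH 7.4. Compound in 10% DMSO (final) was mixed with 112 nM fluorescein, and 36 mM AAPH (final) was added. Fluorescence (ex 485/em 530 nm) was read every 5 min for 3 h. AUC was converted to Trolox equivalents against a Trolox curve (0–20 µM, duplicates). DMSO blank was subtracted. Mean of triplicates.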

SMILES | Ratio | Activity
O=c1cc(-c2ccccc2)oc2ccc(O)cc12 | 59 | –
Oc1cccc2cccnc12 | 55.4 | –
O=c1cc(-c2ccccc2)oc2ccccc12 | – | inactive
Oc1ccc2nc(-c3ccccc3)cc(O)c2c1 | 58.3 | –
Oc1cc(-c2ccccc2)nc2ccccc12 | 1.91 | –
Oc1ccc2c(O)cc(-c3ccccc3)nc2c1 | 57.5 | –
Oc1cc(-c2ccccc2)nc2c(O)cccc12 | 65.4 | –

Tested on: not listed separately
Assay: Antioxidant activity assessed as AAPH-induced peroxyl radical scavenging activity at 1 mM by ORAC assay
Format: functional

SMILES | Activity | Ratio
O=c1cc(-c2ccccc2)oc2cc(O)ccc12 | inactive | –
O=c1cc(-c2ccccc2)oc2ccc(O)cc12 | inactive | –
Oc1cccc2cccnc12 | inactive | –
O=c1cc(-c2ccccc2)oc2ccccc12 | – | 2.4
Oc1ccc2nc(-c3ccccc3)cc(O)c2c1 | inactive | –
Oc1ccnc2ccccc12 | inactive | –
Oc1cc(-c2ccccc2)nc2ccccc12 | inactive | –
c1ccc2ncccc2c1 | inactive | –
Oc1ccc2c(O)cc(-c3ccccc3)nc2c1 | inactive | –
Oc1cc(-c2ccccc2)nc2c(O)cccc12 | inactive | –

Tested on: not listed separately
Assay: Antioxidant activity assessed as trolox equivalents ratio of ferric ion reducing activity using fe3+-TPTZ at 0.001 mM by FRAP assay
Format: functional
Procedure, shortened: (§3)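 Compound in 10% DMSO (final) was mixed with FRAP reagent (300 mM acetate buffer pH 3.6, 10 mM TPTZ in 40 mM HCl, 20 mM FeCl3, 10:1:1). Reading at 37 °C, 595 nm, after a 3 min lag, then every 6 min to 33 min. Value at 33 min expressed as percent of the 0.1 mM Trolox standard. DMSO/reagent blank subtracted. Triplicates.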

SMILES | Ratio
O=c1cc(-c2ccccc2)oc2cc(O)ccc12 | 2.04
O=c1cc(-c2ccccc2)oc2ccc(O)cc12 | 1.84
Oc1cccc2cccnc12 | 2.65
O=c1cc(-c2ccccc2)oc2ccccc12 | 0.2
Oc1ccc2nc(-c3ccccc3)cc(O)c2c1 | 2.14
Oc1ccnc2ccccc12 | 2.82
Oc1cc(-c2ccccc2)nc2ccccc12 | 0.53
c1ccc2ncccc2c1 | 1.97
Oc1ccc2c(O)cc(-c3ccccc3)nc2c1 | -3.48
Oc1cc(-c2ccccc2)nc2c(O)cccc12 | 3.56

Tested on: not listed separately
Assay: Antioxidant activity assessed as ferric ion reducing activity using fe3+-TPTZ at 1 mM by FRAP assay
Format: functional

SMILES | Activity | Ratio
O=c1cc(-c2ccccc2)oc2cc(O)ccc12 | inactive | –
O=c1cc(-c2ccccc2)oc2ccc(O)cc12 | inactive | –
Oc1cccc2cccnc12 | inactive | –
O=c1cc(-c2ccccc2)oc2ccccc12 | – | 2.72
Oc1ccc2nc(-c3ccccc3)cc(O)c2c1 | inactive | –
Oc1ccnc2ccccc12 | inactive | –
Oc1cc(-c2ccccc2)nc2ccccc12 | inactive | –
c1ccc2ncccc2c1 | inactive | –
Oc1ccc2c(O)cc(-c3ccccc3)nc2c1 | inactive | –
Oc1cc(-c2ccccc2)nc2c(O)cccc12 | inactive | –

Tested on: not listed separately
Assay: Antioxidant activity assessed as trolox equivalents ratio of AAPH-induced peroxyl radical scavenging activity at 0.01 mM by ORAC assay
Format: functional
Procedure, shortened: as §2

SMILES | Ratio
O=c1cc(-c2ccccc2)oc2ccc(O)cc12 | 37.1
Oc1cccc2cccnc12 | 30.5
O=c1cc(-c2ccccc2)oc2ccccc12 | 1.51
Oc1ccc2nc(-c3ccccc3)cc(O)c2c1 | 29
Oc1ccc2c(O)cc(-c3ccccc3)nc2c1 | 26.4
Oc1cc(-c2ccccc2)nc2c(O)cccc12 | 26.1

Tested on: not listed separately
Assay: Antioxidant activity assessed as trolox equivalents ratio of ferric ion reducing activity using fe3+-TPTZ at 0.1 mM by FRAP assay
Format: functional
Procedure, shortened: as §3

SMILES | Ratio | Activity
O=c1cc(-c2ccccc2)oc2cc(O)ccc12 | 15.1 | –
Oc1cccc2cccnc12 | 15.4 | –
O=c1cc(-c2ccccc2)oc2ccccc12 | – | inactive
Oc1ccc2nc(-c3ccccc3)cc(O)c2c1 | 58.9 | –
Oc1ccnc2ccccc12 | 0.23 | –
Oc1cc(-c2ccccc2)nc2ccccc12 | 4.79 | –
c1ccc2ncccc2c1 | 0.98 | –
Oc1ccc2c(O)cc(-c3ccccc3)nc2c1 | 1.41 | –
Oc1cc(-c2ccccc2)nc2c(O)cccc12 | 97.7 | –

Tested on: Brain
Assay: Antioxidant activity against toxin solution-induced lipid peroxidation in Sprague-Dawley rat brain homogenates assessed as free MDA levels per mg of tissue at 0.1 by TBARS assay
Format: functional, tissue-based
Procedure, shortened: as §1

SMILES | Activity
O=c1cc(-c2ccccc2)oc2cc(O)ccc12 | 0.48 nmol
O=c1cc(-c2ccccc2)oc2ccc(O)cc12 | 0.79 nmol
Oc1cccc2cccnc12 | 0.83 nmol
O=c1cc(-c2ccccc2)oc2ccccc12 | 0.87 nmol
Oc1ccc2nc(-c3ccccc3)cc(O)c2c1 | 0.31 nmol
Oc1ccnc2ccccc12 | 0.92 nmol
Oc1cc(-c2ccccc2)nc2ccccc12 | 0.87 nmol
c1ccc2ncccc2c1 | 0.77 nmol
Oc1ccc2c(O)cc(-c3ccccc3)nc2c1 | 0.71 nmol
Oc1cc(-c2ccccc2)nc2c(O)cccc12 | 0.49 nmol

Tested on: not listed separately
Assay: Antioxidant activity assessed as trolox equivalents ratio of ferric ion reducing activity using fe3+-TPTZ at 0.01 mM by FRAP assay
Format: functional
Procedure, shortened: as §3

SMILES | Ratio
O=c1cc(-c2ccccc2)oc2cc(O)ccc12 | 2.52
O=c1cc(-c2ccccc2)oc2ccc(O)cc12 | 2.47
Oc1cccc2cccnc12 | 3.68
O=c1cc(-c2ccccc2)oc2ccccc12 | 3.73
Oc1ccc2nc(-c3ccccc3)cc(O)c2c1 | 9.53
Oc1ccnc2ccccc12 | 1.69
Oc1cc(-c2ccccc2)nc2ccccc12 | 1.06
c1ccc2ncccc2c1 | 2.42
Oc1ccc2c(O)cc(-c3ccccc3)nc2c1 | -1.26
Oc1cc(-c2ccccc2)nc2c(O)cccc12 | 25.5

Tested on: not listed separately
Assay: Antioxidant activity assessed as trolox equivalents ratio of AAPH-induced peroxyl radical scavenging activity at 0.001 mM by ORAC assay
Format: functional
Procedure, shortened: as §2

SMILES | Ratio
O=c1cc(-c2ccccc2)oc2ccc(O)cc12 | 21.4
Oc1cccc2cccnc12 | 10.2
Oc1ccc2nc(-c3ccccc3)cc(O)c2c1 | 12.3
Oc1ccnc2ccccc12 | 1.5
c1ccc2ncccc2c1 | 1.4
Oc1ccc2c(O)cc(-c3ccccc3)nc2c1 | 15.3
Oc1cc(-c2ccccc2)nc2c(O)cccc12 | 9.18

Tested on: Brain
Assay: Antioxidant activity against toxin solution-induced lipid peroxidation in Sprague-Dawley rat brain homogenates assessed as free MDA levels per mg of tissue at 1 by TBARS assay
Format: functional, tissue-based
Procedure, shortened: as §1

SMILES | Activity
O=c1cc(-c2ccccc2)oc2cc(O)ccc12 | 0.91 nmol
O=c1cc(-c2ccccc2)oc2ccc(O)cc12 | 0.63 nmol
Oc1cccc2cccnc12 | 0.07 nmol
O=c1cc(-c2ccccc2)oc2ccccc12 | 0.83 nmol
Oc1ccc2nc(-c3ccccc3)cc(O)c2c1 | 0.05 nmol
Oc1ccnc2ccccc12 | 0.77 nmol
Oc1cc(-c2ccccc2)nc2ccccc12 | 0.87 nmol
c1ccc2ncccc2c1 | 0.73 nmol
Oc1ccc2c(O)cc(-c3ccccc3)nc2c1 | 0.72 nmol
Oc1cc(-c2ccccc2)nc2c(O)cccc12 | 0.27 nmol
